target: T1, Neutrophil elastase (Homo sapiens, UniProt P08246); assay: Inhibition of human leukocyte elastase
T1 sequence (P08246 whole entry): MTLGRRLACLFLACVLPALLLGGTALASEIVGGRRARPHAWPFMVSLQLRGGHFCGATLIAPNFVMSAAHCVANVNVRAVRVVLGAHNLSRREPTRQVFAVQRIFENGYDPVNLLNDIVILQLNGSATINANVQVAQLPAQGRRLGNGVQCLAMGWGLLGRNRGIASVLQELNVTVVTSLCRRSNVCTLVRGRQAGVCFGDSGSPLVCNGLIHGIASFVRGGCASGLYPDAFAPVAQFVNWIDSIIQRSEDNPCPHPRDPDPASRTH
Method in brief: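 Enzyme preincubated 4 min with inhibitor (DMSO stock, 1 mg/mL, diluted in DMSO when needed) in 0.1 M Tris-NaCl buffer pH 7.5 with NaN3. Aliquot then added to N-(methoxysuccinyl)-Ala-Ala-Pro-Val 4-nitroanilide substrate in buffer. Residual hydrolysis rate read at 410 nm for 2 min at 1 s intervals; IC50 taken from varied inhibitor volumes.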

| SMILES | IC50 [µM] |
| --- | --- |
| CC(=O)OCC1=C(C(=O)OC(c2ccccc2)c2ccccc2)N2C(=O)/C(=C/c3ccccn3)C2SC1 (stereo not drawn) | > 10 |
| CC(=O)OCC1=C(C(=O)OC(c2ccccc2)c2ccccc2)N2C(=O)/C(=C\Br)C2SC1 (stereo not drawn) | 0.39 |
| CC(=O)OCC1=C(C(=O)OC(c2ccccc2)c2ccccc2)N2C(=O)/C(=C/c3ccccc3)C2S(=O)(=O)C1 (stereo not drawn) | 8.9 |
| CC(=O)OCC1=C(C(=O)OC(c2ccccc2)c2ccccc2)N2C(=O)C(=C=CC(C)(C)C)C2SC1 (stereo not drawn) | > 10 |
| CC(=O)OCC1=C(C(=O)OC(c2ccccc2)c2ccccc2)N2C(=O)/C(=C/C=O)C2SC1 (stereo not drawn) | 13.9 |
| CO[C@H]1C(=O)N2C(C(=O)OC(c3ccccc3)c3ccccc3)=C(COC(C)=O)CSC12 (stereo partly drawn) | 5.35 |
| CON(C)C(=O)/C=C1/C(=O)N2C(C(=O)OC(c3ccccc3)c3ccccc3)=C(COC(C)=O)CS(=O)(=O)C12 (stereo not drawn) | > 10 |
| CC(=O)OCC1=C(C(=O)OC(c2ccccc2)c2ccccc2)N2C(=O)C(=C(Br)Br)C2SC1 (stereo not drawn) | 0.26 |
| CC(=O)OCC1=C(C(=O)OC(c2ccccc2)c2ccccc2)N2C(=O)/C(=C/CO)C2SC1 (stereo not drawn) | > 10 |
| CC(=O)OCC1=C(C(=O)OC(c2ccccc2)c2ccccc2)N2C(=O)C(=O)C2SC1 (stereo not drawn) | > 10 |
| CC(=O)OCC1=C(C(=O)OC(c2ccccc2)c2ccccc2)N2C(=O)/C(=C\c3ccccc3)C2S(=O)(=O)C1 (stereo not drawn) | 6 |
| CC(=O)OCC1=C(C(=O)OC(c2ccccc2)c2ccccc2)N2C(=O)C(=C=CC(C)(C)C)C2S(=O)(=O)C1 (stereo not drawn) | 10.5 |
| CC(=O)OCC1=C(C(=O)OC(c2ccccc2)c2ccccc2)N2C(=O)/C(=C\Br)C2S(=O)(=O)C1 (stereo not drawn) | 3.36 |
| CC(=O)OCC1=C(C(=O)OC(c2ccccc2)c2ccccc2)N2C(=O)C(=C=CBr)C2SC1 (stereo not drawn) | 5.4 |
| CC(=O)OCC1=C(C(=O)OC(c2ccccc2)c2ccccc2)N2C(=O)/C(=C/C#N)C2S(=O)(=O)C1 (stereo not drawn) | 0.49 |
| CC(=O)OCC1=C(C(=O)OC(c2ccccc2)c2ccccc2)N2C(=O)C(=C(Cl)Cl)C2S(=O)(=O)C1 (stereo not drawn) | 2.56 |
| CC(=O)OCC1=C(C(=O)OC(c2ccccc2)c2ccccc2)N2C(=O)C(=C(Cl)Cl)C2SC1 (stereo not drawn) | 6.41 |
| COC(=O)/C=C1/C(=O)N2C(C(=O)OC(c3ccccc3)c3ccccc3)=C(COC(C)=O)CSC12 (stereo not drawn) | 2.6 |
| CC(=O)OCC1=C(C(=O)OC(c2ccccc2)c2ccccc2)N2C(=O)CC2SC1 (stereo not drawn) | > 10 |

| SMILES | IC50 [µM] |
| --- | --- |
| CC(=O)/C=C1/C(=O)N2C(C(=O)OC(c3ccccc3)c3ccccc3)=C(COC(C)=O)CS(=O)(=O)C12 (stereo not drawn) | > 10 |
| CC(=O)OCC1=C(C(=O)OC(c2ccccc2)c2ccccc2)N2C(=O)[C@@H](N)C2SC1 (stereo partly drawn) | > 10 |
| [2H]C(=C=C1C(=O)N2C(C(=O)OC(c3ccccc3)c3ccccc3)=C(COC(C)=O)CS(=O)(=O)C12)C(C)(C)C (stereo not drawn) | 13.5 |
| COC(=O)/C(Br)=C1/C(=O)N2C(C(=O)OC(c3ccccc3)c3ccccc3)=C(COC(C)=O)CSC12 (stereo not drawn) | 0.21 |
| C=C=C1C(=O)N2C(C(=O)OC(c3ccccc3)c3ccccc3)=C(COC(C)=O)CSC12 (stereo not drawn) | 9 |
| CC(=O)OCC1=C(C(=O)OC(c2ccccc2)c2ccccc2)N2C(=O)/C(=C/c3ccccc3)C2SC1 (stereo not drawn) | > 10 |
| CO[C@H]1C(=O)N2C(C(=O)OC(c3ccccc3)c3ccccc3)=C(COC(C)=O)CS(=O)(=O)C12 (stereo partly drawn) | 0.28 |
| COC(=O)/C=C1/C(=O)N2C(C(=O)OC(c3ccccc3)c3ccccc3)=C(COC(C)=O)CS(=O)(=O)C12 (stereo not drawn) | 8.9 |
| CC(=O)OCC1=C(C(=O)OC(c2ccccc2)c2ccccc2)N2C(=O)/C(=C\c3ccccc3)C2SC1 (stereo not drawn) | > 10 |
| CC(=O)/C=C1/C(=O)N2C(C(=O)OC(c3ccccc3)c3ccccc3)=C(COC(C)=O)CSC12 (stereo not drawn) | 4.27 |
| CC(=O)OCC1=C(C(=O)OC(c2ccccc2)c2ccccc2)N2C(=O)[C@H](I)C2SC1 (stereo partly drawn) | 1.18 |
| CC(=O)OCC1=C(C(=O)OC(c2ccccc2)c2ccccc2)N2C(=O)/C(=C/C#N)C2SC1 (stereo not drawn) | > 10 |
| CC(=O)OCC1=C(C(=O)OC(c2ccccc2)c2ccccc2)N2C(=O)C(Br)(Br)C2SC1 (stereo not drawn) | 1.39 |
| CC(=O)OCC1=C(C(=O)OC(c2ccccc2)c2ccccc2)N2C(=O)/C(=C/C(=O)OC(C)(C)C)C2S(=O)(=O)C1 (stereo not drawn) | 7.1 |
| CC(=O)OCC1=C(C(=O)OC(c2ccccc2)c2ccccc2)N2C(=O)[C@H](Cl)C2SC1 (stereo partly drawn) | 6 |
| CC(=O)OCC1=C(C(=O)OC(c2ccccc2)c2ccccc2)N2C(=O)/C(=C/C(=O)OC(C)(C)C)C2SC1 (stereo not drawn) | > 10 |
| CC(=O)OCC1=C(C(=O)OC(c2ccccc2)c2ccccc2)N2C(=O)/C(=C/c3ccccn3)C2S(=O)(=O)C1 (stereo not drawn) | > 10 |
| CC(=O)OCC1=C(C(=O)OC(c2ccccc2)c2ccccc2)N2C(=O)C(=C(Br)Br)C2S(=O)(=O)C1 (stereo not drawn) | 2.07 |
| C=C=C1C(=O)N2C(C(=O)OC(c3ccccc3)c3ccccc3)=C(COC(C)=O)CS(=O)(=O)C12 (stereo not drawn) | 6.1 |

Source: ChEMBL document CHEMBL1130215, “7-alkylidenecephalosporin esters as inhibitors of human leukocyte elastase” (J Med Chem, 1997)
